Test results from the EternaBench riboswitch data.

Columns and labels:
MS2 coat protein [1] = assay: apparent Kd, MS2 coat protein; higher = weaker binding; RNA-MaP array; tryptophan 2.4 mM where present
How it was run: (§1)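 Binding was read on Illumina sequencing-chip clusters where stalled E. coli RNA polymerase had transcribed each design. A titration of SNAP-549-labelled MS2 coat protein began at 0.7 or 1.5 nM and doubled to 3 µM, once without ligand and once with constant ligand, in 100 mM Tris-HCl pH 7.5, 80 mM KCl, 4 mM MgCl2, BSA, DTT, yeast tRNA and Tween-20. The apparent Kd is the median of filtered per-cluster binding-curve fits, based on green signal normalised to red-channel RNA signal and control-cluster median Fmax.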

MS2 coat protein [2] = assay: apparent Kd, MS2 coat protein; higher = weaker binding; RNA-MaP array; theophylline 2 mM where present
How it was run: as §1

[3] = designed as: OFF switch for tryptophan, no ligand
[4] = ligand present: tryptophan, designed as: OFF switch for tryptophan
[5] = designed as: ON switch for tryptophan, no ligand
[6] = ligand present: tryptophan, designed as: ON switch for tryptophan
[7] = designed as: ON switch for theophylline, no ligand
[8] = ligand present: theophylline, designed as: ON switch for theophylline
[9] = designed as: OFF switch for theophylline, no ligand
[10] = ligand present: theophylline, designed as: OFF switch for theophylline

Sequence: GGAAAAGAAAGAAAAGAAAUCCCUCCCUCCCGAGGACCGGUACGGCCGCCACUCGCCCUCCCUCCCACAUGAGGAUCACCCAUGU
- apparent Kd (MS2 coat protein [1]; [3]): 23.5 nM
- apparent Kd (MS2 coat protein [1]; [4]): 23.4 nM

Sequence: GACGAUAUGAUACGUCAGCAAUCCUCGAAACGAGGACCGGUACGGCCGCCACUCGAGUGAUACACAUGAGGAUCACCCAUGUACC
- apparent Kd (MS2 coat protein [1]; [3]): 39.3 nM
- apparent Kd (MS2 coat protein [1]; [4]): 53.2 nM

Sequence: UCGCCCGGGUCGGCCGCCACUGCGGUGAUGUGACAUGAGGAUCACCCAUGUUGUCAUGUGGCACAUAGGACCGGGACCCGGGCGA
- apparent Kd (MS2 coat protein [1]; [3]): 30.5 nM
- apparent Kd (MS2 coat protein [1]; [4]): 29.9 nM

Sequence: AUAUAUACAUGAGGAUCACCCAUGUUAUUACGAGGACCGGUACGGCCGCCACUCGAUAGAGUAGAAGUAAAUUGUAAUUCAUGUU
- apparent Kd (MS2 coat protein [1]; [3]): 12.4 nM
- apparent Kd (MS2 coat protein [1]; [4]): 12.6 nM

Sequence: AAUGGCCGUACCGGAAGGGUGAUCCUCAAACGAGGACCGGUACGGCCGCCACUCGAUAACAUGAGGAUCACCCAUGUAAUACAUA
- apparent Kd (MS2 coat protein [1]; [3]): 366 nM
- apparent Kd (MS2 coat protein [1]; [4]): 318 nM

Sequence: UGUCAUGGAAACAUGACAGGUUCUACCGGUCGAGGACCGGUACGGCCGCCACUCGAUUGGUGGCACAUGAGGAUCACCCAUGUUA
- apparent Kd (MS2 coat protein [1]; [5]): 25.2 nM
- apparent Kd (MS2 coat protein [1]; [6]): 25.2 nM

Sequence: UUCUUUAAGUCGGCCGCCACUGAAACAUGAGGAUCACCCAUGUAUAUUUGUGUAAAGGUGGAUUACAGGACCGGGACUAUAGUAA
- apparent Kd (MS2 coat protein [1]; [3]): 12 nM
- apparent Kd (MS2 coat protein [1]; [4]): 12 nM

Sequence: GUGUGGAGCUCGGCCGCCACUCAAACAUGAGGAUCACCCAUGUAAAACAUGAGGAUCACCCAUGUGAGGACCGGGAGAAACACGA
- apparent Kd (MS2 coat protein [1]; [3]): 338 nM
- apparent Kd (MS2 coat protein [1]; [4]): 404 nM

Sequence: AAUGAGUGGUGGUCAAGUGAUCCUCAUGAACGAGGACCGGUACGGCCGCCACUCGAUAACAUGAGGAUCACCCAUGUAAUAAUAA
- apparent Kd (MS2 coat protein [1]; [3]): 16.5 nM
- apparent Kd (MS2 coat protein [1]; [4]): 14.8 nM

Sequence: AUAAUAAUCCUCAUGUAAGGUCCUCGAUAACGAGGACCGGUACGGCCGCCACUCGAACAUGAGGAUCACCCAUGUACGAGGACCA
- apparent Kd (MS2 coat protein [1]; [5]): 42.5 nM
- apparent Kd (MS2 coat protein [1]; [6]): 32.6 nM

Sequence: AUCAUAAUAGACUCGUUUGAUUAUAUGGAACGAGGACCGGUACGGCCGCCACUCGUGAUUUACAUGAGGAUCACCCAUGUUAGCA
- apparent Kd (MS2 coat protein [1]; [3]): 15.7 nM
- apparent Kd (MS2 coat protein [1]; [4]): 13.9 nM

Sequence: GCAUCCUAGUCGGCCGCCACUGGUAUCAACACCUUCACCCGUGUGCACAUGAGGAUCACCCAUGUUAGGACCGGGACUAGGAUGC
- apparent Kd (MS2 coat protein [1]; [5]): 8.4 nM
- apparent Kd (MS2 coat protein [1]; [6]): 8.5 nM

Sequence: UACUUGCUGACGGCCGCCACUAGAACAUGAGGAUCACCCAUGUAGGUCCUAGAUUCCUCAUGAACUAGGACCGGGUCAGCAAGAU
- apparent Kd (MS2 coat protein [1]; [3]): 52.6 nM
- apparent Kd (MS2 coat protein [1]; [4]): 12.4 nM

Sequence: AGCACGGUGAUGGUAGCCGGACGCUAGGUACGAGGACCGGUACGGCCGCCACUCGAAGUCCUACGACAUGAGGAUCACCCAUGUA
- apparent Kd (MS2 coat protein [1]; [5]): 53.5 nM
- apparent Kd (MS2 coat protein [1]; [6]): 40.5 nM

Sequence: GUCCAAAGGUCGGCCGCCACUGUAGGAUGUGUUCUUUCACAUGAGGAUCACCCAUGUUGUUAUUAUAGGACCGGGAUUGUAGGAC
- apparent Kd (MS2 coat protein [1]; [3]): 20.5 nM
- apparent Kd (MS2 coat protein [1]; [4]): 18.5 nM

Sequence: GCGACCCUGAGAUCCUACGUAACGUGAACACGAGGACCGGUACGGCCGCCACUCGAGAGAACAUGAGGAUCACCCAUGUCUGAGC
- apparent Kd (MS2 coat protein [1]; [3]): 32.9 nM
- apparent Kd (MS2 coat protein [1]; [4]): 88.5 nM

Sequence: UAAUCAGUGCCGGUUCUCGGAUCCUCAUGUCGAGGACCGGUACGGCCGCCACUCGAAACAUGAGGAUCACCCAUGUAAUAAUAAU
- apparent Kd (MS2 coat protein [1]; [3]): 89.6 nM
- apparent Kd (MS2 coat protein [1]; [4]): 65.8 nM

Sequence: CUUGACAUGAGGAUCACCCAUGUUGGUAAACGAGGACCGGUACGGCCGCCACUCGGUUACGUGUAGUACCGGUAAGAUCCAGGGU
- apparent Kd (MS2 coat protein [1]; [5]): 29.3 nM
- apparent Kd (MS2 coat protein [1]; [6]): 27.1 nM

Sequence: ACAUGAGGAUCACCCAUGUUUGAUGUUCCUCGAGGACCGGUACGGCCGCCACUCGAACGAGUGGCGCGCGAGCGCGCGCUCGCGC
- apparent Kd (MS2 coat protein [1]; [5]): 12.2 nM
- apparent Kd (MS2 coat protein [1]; [6]): 12.7 nM

Sequence: ACUACGAAGACGGCCGCCACUGAUAUUCGUAGAUCCAUCAAUACAUGAGGAUCACCCAUGUAUAUCAGGACCGGGUCAAGAUGGU
- apparent Kd (MS2 coat protein [1]; [3]): 22.6 nM
- apparent Kd (MS2 coat protein [1]; [4]): 47.2 nM

Sequence: UACUUGCUGACGGCCGCCACUAGAACAUGAGGAUCACCCAUGUAUGGCGGCCGUCAUGGGUGGACUAGGACCGGGUCAGCAAGAU
- apparent Kd (MS2 coat protein [1]; [3]): 9.84 nM
- apparent Kd (MS2 coat protein [1]; [4]): 13.6 nM

Sequence: AAUGUCGGAUCGGCCGCCACUGGUUGGCCCUGUGUACAUGAGGAUCACCCAUGUCCAUCCCAAACCAGGACCGGGAUCUUUAUGU
- apparent Kd (MS2 coat protein [1]; [5]): 36.1 nM
- apparent Kd (MS2 coat protein [1]; [6]): 13 nM

Sequence: AAUAACAUGAGGAUCACCCAUGUAAAAGAUACCAGAGUGAUGAUCCUCCCUUGGCAGCUUAAACGCUAUUGGAAACAAUAGCGAA
- apparent Kd (MS2 coat protein [2]; [7]): 70.2 nM
- apparent Kd (MS2 coat protein [2]; [8]): 167 nM

Sequence: UUCUACAUGAGGAUCACCCAUGUGGGUGAUACCAGCACUUUUUGGUGCCCUUGGCAGCACAUGAGAAUGCCGUAAAAUCGGCGAU
- apparent Kd (MS2 coat protein [2]; [7]): 334 nM
- apparent Kd (MS2 coat protein [2]; [8]): 500 nM

Sequence: UCACAUGAGGAUCACCCAUGUACAGGCGAUACCAGCCGUACAUUGGGCCCUUGGCAGCGCACCGAGACCUUUAUAAGCACCUCGG
- apparent Kd (MS2 coat protein [2]; [7]): 29.5 nM
- apparent Kd (MS2 coat protein [2]; [8]): 192 nM

Sequence: ACAUGAGGAUCACCCAUGUGGCGUCUUGAUACCAGACGAGAAGUAGUCCCUUGGCAGCAAAUACGUGAGGAUCACACAUGUGCGA
- apparent Kd (MS2 coat protein [2]; [9]): 23.2 nM
- apparent Kd (MS2 coat protein [2]; [10]): 37.3 nM

Sequence: CAUGAAGUAACUGAUACCAGUGUACUGACAUGAGGAUCACCCAUGUUGGGUUUUGUUGUACACCCUUGGCAGCAGAAUCUUUAUG
- apparent Kd (MS2 coat protein [2]; [9]): 69.1 nM
- apparent Kd (MS2 coat protein [2]; [10]): 110 nM

Sequence: AUCGUACCUGAUGAUACCAGCAAUUGCUCGUAACAUGAGGAUCACCCAUGUGACCAGUGAUGCCCUUGGCAGCAUGGUCGGUGCA
- apparent Kd (MS2 coat protein [2]; [7]): 172 nM
- apparent Kd (MS2 coat protein [2]; [8]): 38.5 nM

Sequence: UUAGAUAUGACGGAUACCAGCGUGUUGUAGAACAUGAGGAUCACCCAUGUAGUGAUCGUGCGCCCUUGGCAGCUGGUAUGUUUGG
- apparent Kd (MS2 coat protein [2]; [7]): 250 nM
- apparent Kd (MS2 coat protein [2]; [8]): 898 nM

Sequence: ACAUGAGGAUCACCCAUGUGCAGCACGGAUACCAGCGUCCUAGUGCGCCCUUGGCAGCCGGACAUGAGGAUCACCCAUGUGUGGG
- apparent Kd (MS2 coat protein [2]; [9]): 77.6 nM
- apparent Kd (MS2 coat protein [2]; [10]): 219 nM

Sequence: ACUCGGUGUUUGUUGCUCCGAGUUUAUGAUACCAGUUAGUUUUAUGGCCCUUGGCAGCAUAGGACAUGAGGAUCACCCAUGUGUU
- apparent Kd (MS2 coat protein [2]; [7]): 31.7 nM
- apparent Kd (MS2 coat protein [2]; [8]): 53.8 nM

Sequence: AGCGACAUGCAUGAUACCAGCUACAUGAGGAUCACCCAUGUACGUCAGUAAUGACUGUGUAGCCCUUGGCAGCAUAGAGCAUGUU
- apparent Kd (MS2 coat protein [2]; [9]): 17.4 nM
- apparent Kd (MS2 coat protein [2]; [10]): 53.6 nM

Sequence: UAAACACAUGAGGAUCACCCAUGUCAUGAUACCAGUCAACAUGAGGACCCUUGGCAGCAUAAAAUGGGUAACAUGAGGAUCACCC
- apparent Kd (MS2 coat protein [2]; [9]): 38.4 nM
- apparent Kd (MS2 coat protein [2]; [10]): 112 nM

Sequence: ACGUCUCGAAAACUCGUAGUAACUAUAGAUACCAGUAGCGAGAGUUACCCUUGGCAGCUACAUGAGGAUCACCCAUGUACGAGGA
- apparent Kd (MS2 coat protein [2]; [9]): 15.6 nM
- apparent Kd (MS2 coat protein [2]; [10]): 15 nM

Sequence: AUAUGAUCAUGUGAUACCAGAAAUGGUAGUCCUCGCUGGAUUACAUGAGGAUCACCCAUGUUCCCUUGGCAGCAUAUGAUCAUAU
- apparent Kd (MS2 coat protein [2]; [9]): 66.6 nM
- apparent Kd (MS2 coat protein [2]; [10]): 751 nM

Sequence: AAGGUGAUCCCAGAUACCAGCUUAACAUGAGGAUCACCCAUGUUUGGGACGAAAGUCCCGGGCCCUUGGCAGCUGGGUUGCCAAG
- apparent Kd (MS2 coat protein [2]; [7]): 196 nM
- apparent Kd (MS2 coat protein [2]; [8]): 131 nM

Sequence: AUUAUCAUGGUCAUAUAUAUAUCUUCAGAUACCAGACUAUAUUAAGUCCCUUGGCAGCUGUUACAUGAGGAUCACCCAUGUUAUA
- apparent Kd (MS2 coat protein [2]; [9]): 172 nM
- apparent Kd (MS2 coat protein [2]; [10]): 43.5 nM

Sequence: UGACAUUGCUCAGAUACCAGACAUGAGGAUCACCCAUGUACCAAGGUAAGAAAAUAACAUGUCCCUUGGCAGCUGAGCAAUGUCU
- apparent Kd (MS2 coat protein [2]; [9]): 16.2 nM
- apparent Kd (MS2 coat protein [2]; [10]): 240 nM

Sequence: GCCCUUGGCAGCGAUACCAGCCAAAAUUAAAAUAAACCUCUACAUGAGGAUCACCCAUGUGGCCCUUGGCAGCGAUACCAGCAAA
- apparent Kd (MS2 coat protein [2]; [9]): 49.7 nM
- apparent Kd (MS2 coat protein [2]; [10]): 76.4 nM

Sequence: ACAUGAGGAUCACCCAUGUGGCGACUUGAUACCAGACCCGCACUAGUCCCUUGGCAGCAACUACGUGUGGGACACCCAUGUGAAG
- apparent Kd (MS2 coat protein [2]; [9]): 20.8 nM
- apparent Kd (MS2 coat protein [2]; [10]): 33.7 nM
